From ChEMBL document CHEMBL1142275, “Searching for new NO-donor aspirin-like molecules: a new class of nitrooxy-acyl derivatives of salicylic acid” (J Med Chem, 2008) come the findings set out here.

What is called half-life is how long it takes for the measured level to halve. The pKa is the pH at which an ionisable group is half protonated. A higher pKa goes with a group that holds its proton tightly. The logP is the decadic logarithm of the partition coefficient of the neutral form, usually between octanol and water. Usually EC50 stands for the concentration giving half of the maximal effect. For orientation: inhibition means the share of the control response that was lost under treatment. A lower inhibition goes with a response near the control. A word on the IC50: it is the midpoint of a concentration-inhibition curve.

Activity calls are given as the source filed them. The rule behind the calls is not given here.

Data set [1] in a line: Chemical stability in aqueous buffer at pH 1 after 3 hrs. It counts as physicochemical. Particulars: read-out: Stability. Put shortly:
(§1)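 10 mM acetonitrile stock added to 0.1 M HCl (pH 1) or 50 mM phosphate buffer pH 7.4 preheated to 37 °C; final compound 250 μM. Held at 37 ± 0.5 °C, aliquots taken at intervals and analysed by RP-HPLC. Value is % compound remaining unchanged at 3 h.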

Data set [2] is described as follows: Chemical stability in aqueous buffer at pH 7.4 after 3 hrs. Format: physicochemical. Particulars: read-out: Stability. The method, boiled down:
as §1

A short description of data set [3]: Stability in human serum assessed as half life. It counts as ADME, cell-free. The method, boiled down:
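Compound from 10 mM acetonitrile stock added to human serum at 37 °C (final 250 μM), incubated at 37 ± 0.5 °C. Aliquots deproteinised with acetonitrile containing 0.1% TFA, sonicated, vortexed, centrifuged 10 min at 2150 g, filtered, then RP-HPLC for parent compound and salicylic acid. First-order hydrolysis; t1/2 in h ± SD.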

Data set [4] deals with Plasma. Description: Inhibition of collagen-induced platelet aggregation in human plasma in presence of 1H-[1,2,4]oxadiazolo[4,3-a]quinoxalin-1-one. It counts as functional, cell-free. Put shortly: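 Human PRP prepared by centrifuging citrated blood at 200 g for 20 min. Compounds (vehicle 0.5% DMSO) preincubated 10 min before collagen at 0.8-1.5 μg/mL (submaximal). Light-transmission aggregometry, stirring 1000 rpm, 37 °C, 10 min. sGC inhibitor ODQ at 50 μM. Inhibition relative to control; IC50 by non-linear regression, otherwise % inhibition at 300 μM; ≥5 experiments.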

Data set [5] in a line: Dissociation constant, pKa of the compound. Format: physicochemical.
Data set [6] can be described thus: Lipophilicity, log P of the compound. It counts as physicochemical. Particulars: octanol/water.
The test system of the next data set is Aorta. Nature of the data set: Vasodilation activity in Wistar rat aorta assessed as relaxation of phenylephrine-induced smooth muscle contraction.
In data set [7] the test system is Plasma. Description: Inhibition of collagen-induced platelet aggregation in human plasma at 300 uM relative to control.
Data set [8] concerns Plasma. Description: Inhibition of collagen-induced platelet aggregation in human plasma in presence of 1H-[1,2,4]oxadiazolo[4,3-a]quinoxalin-1-one.
Data set [9] concerns Rattus norvegicus. Description: Antiinflammatory activity against carrageenan-induced paw edema in Wistar rat at 120 mg/kg, intragastrically after 3 hrs. Format: functional. The following applies: route intragastric. The method, boiled down:
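Conscious rats, edema raised by intraplantar 0.1 ml of 1% carrageenan (in 1% CMC) into right hindpaw. […] Paw volume by water plethysmometer before and 3 h after carrageenan. Inhibition expressed relative to vehicle edema taken as 100. Groups of 6-8 animals; mean ± SEM.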
A general note: Carrageenan injected into the paw causes an acute inflammation.

Data set [10] has as its system Rattus norvegicus. Nature of the data set: Toxicity in Wistar rat assessed as lesion index at 120 mg/kg, intragastrically after 3 hrs. Format: organism-based. On the set-up: dose 120 mg/kg, route intragastric. The following applies: in vivo, po. Put shortly: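 Male Wistar rats, 180-200 g, fasted 24 h with water available. […] Killed after 3 h; stomachs opened along the lesser curvature and glandular mucosa examined under stereomicroscope. Each haemorrhagic lesion rated by greatest length (<1 mm = 1; 1-2 mm = 2; >2 mm = length), then summed as lesion index; mean ± SEM.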

For the compound `O=C(CCCCCCO[N+](=O)[O-])Oc1ccccc1C(=O)O`, the remaining at 3 h in data set [1] was greater than 97%; in [2], greater than 95%. Moreover, the half-life in [3] was 1.19 h. Moreover, in the data set on Plasma [4], the outcome was inactive. The same compound came in with a pKa in [5] of 3.69. In addition, the logP in data set [6] worked out at 1.6. In the data set on Aorta, the half-maximal effective concentration (EC50) worked out at 8.1 µM.

Regarding `O=C(CCCC(CO[N+](=O)[O-])O[N+](=O)[O-])Oc1ccccc1C(=O)O` (stereo not given), the remaining at 3 h in data set [1] is greater than 85%; in data set [2], greater than 95%. In addition, the half-life in data set [3] is 4.87 h. In data set [5], the pKa worked out at 3.69. The logP in data set [6] is 1.6. The same compound had an inhibition at 300 µM in the data set on Plasma [7] of 6.7%. In addition, the EC50 in the data set on Aorta was determined as 5.8 µM.

As for `CC(C)(CO[N+](=O)[O-])C(=O)Oc1ccccc1C(=O)O`, the remaining at 3 h in data set [1] is greater than 97%; in data set [2], greater than 95%. Also, the half-life in data set [3] is 9.03 h. Also, the pKa in data set [5] turned out to be 3.69. This compound also displayed a log partition coefficient (logP) in [6] of 1.6. This compound also gave an inhibition at 300 µM in the data set on Plasma [7] of 26%. Besides, the EC50 in the data set on Aorta is 6.2 µM.

On to `O=C(CCCCO[N+](=O)[O-])Oc1ccccc1C(=O)O`, for which the remaining at 3 h in [1] was greater than 97%; in [2], greater than 95%. In data set [3], the half-life is 0.76 h. In [5], the pKa worked out at 3.69. The compound further showed a logP in [6] of 1.6. Also, in the data set on Aorta, the EC50 was 21 µM. In addition, the 50% inhibitory concentration (IC50) in the data set with Plasma [8] came out at 91 µM.

Regarding `CC(C)(CCC(CO[N+](=O)[O-])O[N+](=O)[O-])C(=O)Oc1ccccc1C(=O)O` (stereo not given), the figures for the remaining at 3 h in data set [1] and in data set [2] were greater than 97% and greater than 95%, respectively. Moreover, in data set [3], the half-life was 15.2 h. For the same compound, in the data set on Plasma [4], the outcome was inactive. In data set [5], the pKa was determined as 3.69. In data set [6], the logP stood at 1.6. Besides, in the data set with Aorta, the EC50 is 5.3 µM.

As for `CC(=O)Oc1ccccc1C(=O)O` [ASPIRIN], the remaining at 3 h in data set [1] and in [2] was greater than 90% throughout. In addition, the half-life in [3] was 1.06 h. Also, the Activity is 47% in the data set with Rattus norvegicus [9] and 53.5% in the data set with Rattus norvegicus [10]. Also, the logP in data set [6] amounted to 1.14.

Take `O=C(CCCCC(CO[N+](=O)[O-])O[N+](=O)[O-])Oc1ccccc1C(=O)O` (stereo not given): the remaining at 3 h in data set [1] was greater than 85%; in data set [2], greater than 95%. In addition, in data set [3], the half-life is 6.25 h. For the same compound, the result in the data set on Plasma [4] was inactive. In data set [5], this compound yielded a pKa of 3.69. For the same compound, the log partition coefficient (logP) in data set [6] turned out to be 1.6. For the same compound, in the data set on Aorta, the concentration for a half-maximal effect (EC50) came to 3.1 µM.

For `O=C(CCO[N+](=O)[O-])Oc1ccccc1C(=O)O`, the remaining at 3 h is greater than 90% in [1] and 55% in data set [2]. For the same compound, the half-life in [3] is 0.26 h. Besides, in [5], the pKa was determined as 3.69. This compound also yielded a lipophilicity (logP) in data set [6] of 1.6. Moreover, the EC50 with Aorta was determined as 37 µM. Further, the IC50 in the data set on Plasma [8] came out at 186 µM.

With `O=C(CC(CO[N+](=O)[O-])O[N+](=O)[O-])Oc1ccccc1C(=O)O` (stereo not given), the remaining at 3 h in data set [1] was greater than 85%; in data set [2], 20%. Also, the half-life in data set [3] was 0.28 h. For the same compound, in [5], the pKa is 3.69. In data set [6], this compound returned a lipophilicity (logP) of 1.6. In addition, the EC50 in the data set on Aorta came out at 9.2 µM. Besides, the IC50 in the data set with Plasma [8] was 119 µM.

For the compound `O=C(CCCCCO[N+](=O)[O-])Oc1ccccc1C(=O)O`, the values for the remaining at 3 h in data set [1] and in data set [2] were greater than 97% and greater than 95%, respectively. Also, the half-life in data set [3] is 2.03 h. This compound also yielded a pKa in data set [5] of 3.69. Also, the lipophilicity (logP) in data set [6] was 1.6. Also, the inhibition at 300 µM in the data set with Plasma [7] was 27%. Moreover, the concentration for a half-maximal effect (EC50) in the data set on Aorta stood at 14 µM.

Take `O=C(CCCO[N+](=O)[O-])Oc1ccccc1C(=O)O`: the remaining at 3 h in data set [1] was greater than 97%; in data set [2] it was greater than 95%. Moreover, the half-life in data set [3] is 0.47 h. Moreover, the pKa in [5] turned out to be 3.69. Moreover, the logP in [6] amounted to 1.6. Besides, the concentration giving a half-maximal response (EC50) in the data set with Aorta amounted to 23 µM. For the same compound, the half-inhibitory concentration (IC50) in the data set with Plasma [8] amounted to 24 µM.

In the case of `O=C(O)c1ccccc1O` [SALICYLIC ACID], the remaining at 3 h in data set [1] is 85%; in [2], greater than 90%.

On to `O=C(CCC(CO[N+](=O)[O-])O[N+](=O)[O-])Oc1ccccc1C(=O)O` (stereo not given), for which the remaining at 3 h is greater than 85% in [1] and greater than 95% in data set [2]. Besides, the half-life in data set [3] was 4.09 h. In data set [5], this compound returned a pKa of 3.69. Further, the log partition coefficient (logP) in data set [6] stood at 1.6. The inhibition at 300 µM in the data set on Plasma [7] amounted to 15%. In addition, the EC50 in the data set on Aorta was 8.2 µM.
